Results as given in ChEMBL document CHEMBL3588853, “Synthesis, biological evaluation, and molecular docking studies of novel 1-benzene acyl-2-(1-methylindol-3-yl)-benzimidazole derivatives as potential tubulin polymerization inhibitors” (Eur J Med Chem, 2015).
Each block holds one compound with its values, some of them ahead of it.

Tests used:
[1] = target: Tubulin (Bos taurus) (UniProt Q6B856+Q862F3); details: at 5 µM
[2] = test system: A549; assay: Growth inhibition of human A549 cells assessed as inhibition of cell proliferation after 24 hrs by MTT assay; format: functional; details: A549, 24 h
Procedure, shortened: (§1)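 Cells seeded at (1–5) × 10^3 per well and grown 12 h at 37 °C. Compounds added at increasing concentrations in medium with 10% FBS for 24 h. MTT dye then added, followed by 3–4 h at 37 °C. Medium discarded, formazan dissolved in DMSO and plate read. GI50 calculated relative to DMSO-treated control wells.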

[3] = test system: MCF7; assay: Growth inhibition of human MCF7 cells assessed as inhibition of cell proliferation after 24 hrs by MTT assay; format: functional; details: MCF7, 24 h
Procedure, shortened: as §1

[4] = target: Tubulin (Bos taurus, UniProt Q6B856+Q862F3); assay: Inhibition of bovine brain tubulin polymerization extent after 20 mins by turbidimetrically
[5] = test system: HepG2; assay: Growth inhibition of human HepG2 cells assessed as inhibition of cell proliferation after 24 hrs by MTT assay; format: functional; details: HepG2, 24 h
Procedure, shortened: as §1

[6] = test system: A549; assay: Induction of cell cycle arrest in human A549 cells assessed as accumulation at G0/G1 phase at 1 uM after 24 hrs by propidium iodide staining based flow cytometric analysis (reference value: 79.11%); format: functional
[7] = test system: A549; assay: Induction of cell cycle arrest in human A549 cells assessed as accumulation at SubG0 phase at 2 uM after 24 hrs by propidium iodide staining based flow cytometric analysis (reference value: 0%); format: functional
[8] = test system: A549; assay: Induction of cell cycle arrest in human A549 cells assessed as accumulation at SubG0 phase at 5 uM after 24 hrs by propidium iodide staining based flow cytometric analysis (reference value: 0%); format: functional
[9] = test system: A549; assay: Induction of apoptosis in human A549 cells assessed as viable cells at 1 uM after 24 hrs by annexin V/PI double staining FACScalibur flow cytometry (reference value: 99%); format: functional; details: A549, 24 h, read-out: Activity
[10] = test system: A549; assay: Induction of cell cycle arrest in human A549 cells assessed as accumulation at G0/G1 phase at 2 uM after 24 hrs by propidium iodide staining based flow cytometric analysis (reference value: 79.11%); format: functional
[11] = test system: A549; assay: Induction of apoptosis in human A549 cells assessed as necrotic cells at 5 uM after 24 hrs by annexin V/PI double staining FACScalibur flow cytometry (reference value: 0.529%); format: functional
[12] = test system: A549; assay: Induction of cell cycle arrest in human A549 cells assessed as accumulation at S phase at 5 uM after 24 hrs by propidium iodide staining based flow cytometric analysis (reference value: 7.63%); format: functional
[13] = test system: A549; assay: Induction of cell cycle arrest in human A549 cells assessed as accumulation at S phase at 1 uM after 24 hrs by propidium iodide staining based flow cytometric analysis (reference value: 7.63%); format: functional
[14] = test system: A549; assay: Induction of apoptosis in human A549 cells assessed as late apoptotic cells at 5 uM after 24 hrs by annexin V/PI double staining FACScalibur flow cytometry (reference value: 0.406 %); format: functional
[15] = test system: A549; assay: Induction of cell cycle arrest in human A549 cells assessed as accumulation at SubG0 phase at 1 uM after 24 hrs by propidium iodide staining based flow cytometric analysis (reference value: 0%); format: functional
[16] = test system: A549; assay: Induction of apoptosis in human A549 cells assessed as early apoptotic cells at 1 uM after 24 hrs by annexin V/PI double staining FACScalibur flow cytometry (reference value: 0.061%); format: functional
[17] = test system: A549; assay: Induction of apoptosis in human A549 cells assessed as early apoptotic cells at 5 uM after 24 hrs by annexin V/PI double staining FACScalibur flow cytometry (reference value: 0.061%); format: functional
[18] = test system: A549; assay: Induction of cell cycle arrest in human A549 cells assessed as accumulation at G2/M phase at 1 uM after 24 hrs by propidium iodide staining based flow cytometric analysis (reference value: 13.26%); format: functional
[19] = test system: A549; assay: Induction of apoptosis in human A549 cells assessed as necrotic cells at 1 uM after 24 hrs by annexin V/PI double staining FACScalibur flow cytometry (reference value: 0.529%); format: functional
[20] = test system: A549; assay: Induction of apoptosis in human A549 cells assessed as early apoptotic cells at 2 uM after 24 hrs by annexin V/PI double staining FACScalibur flow cytometry (reference value: 0.061%); format: functional
[21] = test system: A549; assay: Induction of cell cycle arrest in human A549 cells assessed as accumulation at S phase at 2 uM after 24 hrs by propidium iodide staining based flow cytometric analysis (reference value: 7.63%); format: functional
[22] = test system: A549; assay: Induction of apoptosis in human A549 cells assessed as viable cells at 2 uM after 24 hrs by annexin V/PI double staining FACScalibur flow cytometry (reference value: 99%); format: functional; details: A549, 24 h, read-out: Activity
[23] = test system: A549; assay: Induction of cell cycle arrest in human A549 cells assessed as accumulation at G2/M phase at 5 uM after 24 hrs by propidium iodide staining based flow cytometric analysis (reference value: 13.26%); format: functional
[24] = test system: A549; assay: Induction of cell cycle arrest in human A549 cells assessed as accumulation at G0/G1 phase at 5 uM after 24 hrs by propidium iodide staining based flow cytometric analysis (reference value: 79.11%); format: functional
[25] = test system: A549; assay: Induction of apoptosis in human A549 cells assessed as late apoptotic cells at 2 uM after 24 hrs by annexin V/PI double staining FACScalibur flow cytometry (reference value: 0.406 %); format: functional
[26] = test system: A549; assay: Induction of apoptosis in human A549 cells assessed as viable cells at 5 uM after 24 hrs by annexin V/PI double staining FACScalibur flow cytometry (reference value: 99%); format: functional; details: A549, 24 h, read-out: Activity
[27] = test system: A549; assay: Induction of apoptosis in human A549 cells assessed as necrotic cells at 2 uM after 24 hrs by annexin V/PI double staining FACScalibur flow cytometry (reference value: 0.529%); format: functional
[28] = test system: A549; assay: Induction of apoptosis in human A549 cells assessed as late apoptotic cells at 1 uM after 24 hrs by annexin V/PI double staining FACScalibur flow cytometry (reference value: 0.406 %); format: functional
[29] = test system: A549; assay: Induction of cell cycle arrest in human A549 cells assessed as accumulation at G2/M phase at 2 uM after 24 hrs by propidium iodide staining based flow cytometric analysis (reference value: 13.26%); format: functional

Tubulin, sequence (Q6B856 whole entry): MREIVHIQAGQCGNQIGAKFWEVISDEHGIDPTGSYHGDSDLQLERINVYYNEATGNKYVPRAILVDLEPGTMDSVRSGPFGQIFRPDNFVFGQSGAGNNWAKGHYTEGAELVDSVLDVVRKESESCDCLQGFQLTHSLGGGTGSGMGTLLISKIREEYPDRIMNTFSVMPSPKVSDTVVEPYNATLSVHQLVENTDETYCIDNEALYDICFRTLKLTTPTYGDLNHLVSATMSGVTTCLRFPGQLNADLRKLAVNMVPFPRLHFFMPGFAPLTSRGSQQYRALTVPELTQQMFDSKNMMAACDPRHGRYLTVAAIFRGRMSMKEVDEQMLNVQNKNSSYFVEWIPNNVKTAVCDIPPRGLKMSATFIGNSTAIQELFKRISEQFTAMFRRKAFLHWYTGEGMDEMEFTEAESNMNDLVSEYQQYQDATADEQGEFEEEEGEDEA
Tubulin, sequence (Q862F3 whole entry): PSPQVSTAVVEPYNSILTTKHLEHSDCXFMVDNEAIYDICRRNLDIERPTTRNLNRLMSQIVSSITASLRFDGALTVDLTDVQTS

SMILES: COc1cc2c(c(OC)c1OC)-c1ccc(OC)c(=O)cc1[C@@H](NC(C)=O)CC2 [COLCHICINE]
- GI50 [2]: 4.4 µM
- GI50 [3]: 13.5 µM
- GI50 [5]: 10.5 µM

SMILES: COc1ccc2c(c1)c(-c1nc3ccccc3n1C(=O)c1ccc(OC)c(OC)c1)cn2C
- inhibition [1]: 94%
- GI50 [2]: 2.7 µM
- GI50 [3]: 6.3 µM
- IC50 [4]: 1.7 µM
- GI50 [5]: 5.1 µM

SMILES: COc1cc(C(=O)n2c(-c3cn(C)c4ccccc34)nc3ccccc32)cc(OC)c1OC
- inhibition [1]: 95%
- GI50 [2]: 2.6 µM
- GI50 [3]: 5.4 µM
- IC50 [4]: 1.6 µM
- GI50 [5]: 4.3 µM

SMILES: COc1ccc2c(c1)c(-c1nc3ccccc3n1C(=O)c1cc(OC)c(OC)c(OC)c1)cn2C
- Activity [6]: 60.17%
- Activity [7]: 0%
- Activity [8]: 0%
- inhibition [1]: 96%
- viability at 1 µM [9]: 79.8%
- Activity [10]: 57.42%
- Activity [11]: 0.595%
- Activity [12]: 11.24%
- Activity [13]: 12.51%
- Activity [14]: 6.03%
- Activity [15]: 0%
- Activity [16]: 14.8%
- Activity [17]: 17.2%
- GI50 [2]: 2.4 µM
- Activity [18]: 27.23%
- Activity [19]: 0.59%
- GI50 [3]: 5.1 µM
- Activity [20]: 17%
- Activity [21]: 12.51%
- viability at 2 µM [22]: 77.3%
- Activity [23]: 39.46%
- Activity [24]: 49.3%
- Activity [25]: 5.13%
- viability at 5 µM [26]: 76.2%
- Activity [27]: 0.543%
- Activity [28]: 4.77%
- Activity [29]: 33.21%
- IC50 [4]: 1.5 µM
- GI50 [5]: 3.8 µM

SMILES: COc1ccc(/C=C\c2cc(OC)c(OC)c(OC)c2)cc1O [COMBRETASTATIN A4]
- inhibition [1]: 93%
- GI50 [2]: 2.8 µM
- GI50 [3]: 9.4 µM
- GI50 [5]: 7.4 µM

The remaining lines, values ahead:

- inhibition [1]: 57%
- GI50 [2]: 24.8 µM
- GI50 [3]: 52.7 µM
- IC50 [4]: 29.2 µM
- GI50 [5]: 51.3 µM
SMILES: COc1ccc2c(c1)c(-c1nc3ccccc3n1C(=O)c1cccc(Br)c1)cn2C

- inhibition [1]: 64%
- GI50 [2]: 16.7 µM
- GI50 [3]: 38.4 µM
- IC50 [4]: 19.6 µM
- GI50 [5]: 37.9 µM
SMILES: COc1ccc2c(c1)c(-c1nc3ccccc3n1C(=O)c1ccccc1)cn2C

- inhibition [1]: 61%
- GI50 [2]: 19.6 µM
- GI50 [3]: 43.7 µM
- IC50 [4]: 23.8 µM
- GI50 [5]: 42.3 µM
SMILES: Cn1cc(-c2nc3ccccc3n2C(=O)c2ccccc2)c2ccccc21

- inhibition [1]: 60%
- GI50 [2]: 23.1 µM
- GI50 [3]: 50.3 µM
- IC50 [4]: 25.3 µM
- GI50 [5]: 48.1 µM
SMILES: Cn1cc(-c2nc3ccccc3n2C(=O)c2ccccc2)c2cc(Br)ccc21

- inhibition [1]: 73%
- GI50 [2]: 11.9 µM
- GI50 [3]: 23.9 µM
- IC50 [4]: 8.4 µM
- GI50 [5]: 23.6 µM
SMILES: COc1ccc2c(c1)c(-c1nc3ccccc3n1C(=O)c1ccccc1OC)cn2C

- inhibition [1]: 70%
- GI50 [2]: 12.3 µM
- GI50 [3]: 32.1 µM
- IC50 [4]: 15.9 µM
- GI50 [5]: 31.8 µM
SMILES: COc1ccccc1C(=O)n1c(-c2cn(C)c3ccccc23)nc2ccccc21

- inhibition [1]: 48%
- GI50 [2]: 46.7 µM
- GI50 [3]: 73.6 µM
- IC50 [4]: 45.6 µM
- GI50 [5]: 72.1 µM
SMILES: Cn1cc(-c2nc3ccccc3n2C(=O)c2ccccc2Br)c2cc(Br)ccc21

- inhibition [1]: 78%
- GI50 [2]: 10.8 µM
- GI50 [3]: 18.2 µM
- IC50 [4]: 5.7 µM
- GI50 [5]: 17.8 µM
SMILES: COc1cccc(C(=O)n2c(-c3cn(C)c4ccc(Br)cc34)nc3ccccc32)c1
